PGC1a acetyl inh – modulators of PGC1a acetylation; U2OS PGC1a acetylation, AlphaScreen anti-acetyl-lysine; with virally co-expressed GCN5 acetyltransferase; inhibition, % at 15.6 µM; 350,000 tested, 0.17% active; AID 651687;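 active = every replicate shows inhibition of at least 40%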
rRNA inh HTS – selective bacterial rRNA inhibition in E. coli; 350,000 tested, 1.6% active; E. coli WT GFP vs humanized-ribosome RFP mutants, fluorescence, 24 h; hits give low values; DMSO median 0, no signal -100; AID 720706; GFP signal change (wild-type ribosome), % (test concentration not listed);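 active = significant combined selectivity score with lowered wild-type GFP, culture density cut under 30%, mutant RFP and density less affected; inactive = any of these conditions unmet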
SIRT5 block – blocks human SIRT5 desuccinylation of peptide. Purified SirT5, succinyl-peptide AMC, trypsin-coupled fluorescence. Q9NXA8. 330,000 tested, 1.1% active. inhibition, % at 15 µM; in the data active = inhibition above about 15%
Target sequence (Q9NXA8 whole entry, looked up): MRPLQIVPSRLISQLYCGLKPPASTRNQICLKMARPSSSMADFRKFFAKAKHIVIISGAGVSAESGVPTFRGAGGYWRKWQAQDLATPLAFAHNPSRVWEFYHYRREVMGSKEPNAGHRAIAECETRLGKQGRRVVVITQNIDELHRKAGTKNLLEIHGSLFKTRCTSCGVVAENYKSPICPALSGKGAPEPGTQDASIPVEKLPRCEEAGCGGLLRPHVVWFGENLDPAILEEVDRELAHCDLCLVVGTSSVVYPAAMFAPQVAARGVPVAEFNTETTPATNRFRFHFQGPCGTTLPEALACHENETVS
Cneo AK release – Cryptococcus neoformans lysis via adenylate kinase release | C. neoformans lysis, adenylate kinase release luminescence, 4 h; normalised: neutral wells 0, clomiphene wells 100 | lysis activity, % at 15 µM | 360,000 tested, 0.2% active | AID 651654;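 active = mean lysis activity across replicates of at least 80%, whatever share of replicates individually reach that level; inactive = mean lysis activity below 80%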
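Test system: log-phase Cryptococcus neoformans yeast cells. Input: 5 × 10^6 yeast cells/mL. Medium: fresh YPD growth medium. Doses: single dose. Incubation: static 4 h at 37 °C with compound, 1 h detection. Measured by: luminescent adenylate kinase detection reagent. Read-out: signal increase indicating cell lysis. Benchmarks: Clomiphene.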
S100A4 inh HTS – blocks human S100A4 binding to myosin IIA peptide; AID 652163; 360,000 tested, 0.14% active; P26447; S100A4/TAMRA-MyoIIA peptide fluorescence polarization; inhibition, % at 10.7 µM;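 active = mean inhibition of at least 70% across replicates, with every replicate also reaching that level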
Target sequence (P26447 whole entry, looked up): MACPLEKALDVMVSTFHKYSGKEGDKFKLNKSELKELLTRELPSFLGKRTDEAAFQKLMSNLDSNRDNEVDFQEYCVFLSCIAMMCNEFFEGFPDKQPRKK
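incubation = readout 5 min after mixing, signal stable up to 60 min | system = S100A4 monomer protein | buffer or medium = HEPES pH 7.2 with CaCl2, KCl, NaCl, DTT, Triton | benchmarks = neutral control DMSO, positive control TFP | also added = fluorescent myosin IIA peptide, 5 nM | compound dosing = one concentration per compound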
C2C12 statin – suppression of simvastatin myotoxicity; C2C12 myotubes + simvastatin, ATP luminescence, 48 h; scaled: DMSO 0, geranylgeraniol control 100; rescue of ATP level, % at 7.49 µM; 330,000 tested, 0.78% active;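 active = mean ATP rescue above about 67%, or every replicate alone reaching that limit, limit read from the data, passing the limit was not always enough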;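 also: myotubes were challenged with 10 µM simvastatin during compound exposure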
Large screens that a line does not name were inactive. A selection: hits, their analogues and other compounds. The true share with any hit is near 3%.

O=C(/C=C/c1cccc(Br)c1)c1ccc2c(c1)OCO2	none (no result: PGC1a acetyl inh)
C=CCN1CCN(C(c2ccccc2)c2nnnn2CCC(C)C)CC1 (stereo not drawn)	C2C12 statin 70.9 (no result: rRNA inh HTS, SIRT5 block, S100A4 inh HTS)
COc1ccc(C(=O)Cn2nnc(-c3ccccc3F)n2)cc1	rRNA inh HTS -31
O=C(COc1ccc(Cc2ccccc2)cc1)c1ccc(F)cc1	SIRT5 block 16
COc1cccc(CN(C(=O)/C=C/c2ccc(Cl)cc2)C2CCS(=O)(=O)C2)c1 (stereo not drawn)	rRNA inh HTS -36 (no result: Cneo AK release, C2C12 statin)
OCCN1CCN(c2cc(-c3ccc4ccccc4c3)nc3ccnn23)CC1	none
CS(=O)(=O)N1CCN(c2ccccc2NC(=O)Cc2ccccc2)CC1	none (no result: rRNA inh HTS, SIRT5 block, S100A4 inh HTS)
Cc1ccc(-c2cc(C(=O)N/N=C/c3cccnc3)c3ccccc3n2)cc1C	none
CCOC(=O)c1ccc(S(=O)(=O)NC2CCC(C)CC2)cc1 (stereo not drawn)	SIRT5 block 21
COc1ccc(C)cc1C(=O)C1CC(C(=O)O)C(C)(C)C1C (stereo not drawn)	C2C12 statin 104 (no result: rRNA inh HTS, SIRT5 block, Cneo AK release, S100A4 inh HTS)
COc1ccc(-n2nnc3c(=O)n(CC(=O)N4CCCCC4)cnc32)cc1	SIRT5 block 15.4 (no result: PGC1a acetyl inh)
Cc1ccc(S(=O)(=O)N[C@@H]2CC[C@H](CCNC(=O)Nc3ccc(Cl)cc3)O[C@@H]2CO)cc1	none
Cc1[nH]nc(C(=O)NN=Cc2ccccc2Cl)c1N=NN(C)C	rRNA inh HTS -21 (no result: Cneo AK release, C2C12 statin)
O=C(Cn1cnc2c(NCc3ccccc3)ncnc21)NCc1ccccc1	none
CCCC(=O)Nc1ccc2c(c1)OC[C@H](C)N(Cc1ccc(-c3ccccn3)cc1)C[C@H](C)[C@H](OC)CN(C)C2=O	none (no result: PGC1a acetyl inh)
CCN(CC)CCN(C(=O)c1ccc2c(c1)OCCO2)c1nc2c(Cl)cccc2s1	rRNA inh HTS -22 (no result: PGC1a acetyl inh)
Cc1ccc(-c2nc3c(c(=O)c4ccccc4n3C)c(=O)n2Cc2ccco2)cc1	none (no result: C2C12 statin)
CCC(=O)Nc1ccc2c(c1)OC[C@H](C)N(C(=O)C1CC1)C[C@H](C)[C@@H](OC)CN(C)C2=O	none (no result: S100A4 inh HTS)
CCOC(=O)c1c(NC(=O)CSc2nnc(C)s2)sc2c1CCC(C)C2 (stereo not drawn)	C2C12 statin 98 (no result: rRNA inh HTS, SIRT5 block, S100A4 inh HTS)
COCC(=O)N1[C@@H](CO)[C@H](c2ccccc2)C12CN(C(=O)NC1CCCC1)C2	none (no result: PGC1a acetyl inh, Cneo AK release, C2C12 statin)
COc1ccc(CCNC(=O)CSc2nc(-c3ccco3)cc(C(F)(F)F)n2)cc1OC	none
CCCC(=O)Nc1ccc2c(c1)OC[C@H](C)N(Cc1ccccc1)C[C@@H](C)[C@H](OC)CN(C)C2=O	none
CCN(C(=O)Nc1cccc(Cl)c1)c1ccccc1	none
COC(=O)c1c(C)noc1-c1cc(C)on1	C2C12 statin 101.7 (no result: rRNA inh HTS, SIRT5 block, S100A4 inh HTS)
COc1ccc(CN(C)C[C@H]2Oc3ccc(NC(=O)C4CCCCC4)cc3CC(=O)N([C@@H](C)CO)C[C@@H]2C)cc1	SIRT5 block 17.2
C[C@@H]1CN([C@H](C)CO)C(=O)Cc2cc(NC(=O)CCC(F)(F)F)ccc2O[C@@H]1CN(C)S(=O)(=O)c1ccc(F)cc1	none
CC1(C)Cc2c(C#N)c(N3CCN(C(=O)c4ccco4)CC3)nc(-c3ccco3)c2CS1	C2C12 statin 121 (no result: rRNA inh HTS, SIRT5 block, S100A4 inh HTS)
S=C(NCCc1ccccc1)Nc1cccc2cnccc12	rRNA inh HTS -27

Screening data (PubChem)
